One test addresses T1, Caspase-6 (Homo sapiens, UniProt P55212).
T1 sequence (P55212 whole entry): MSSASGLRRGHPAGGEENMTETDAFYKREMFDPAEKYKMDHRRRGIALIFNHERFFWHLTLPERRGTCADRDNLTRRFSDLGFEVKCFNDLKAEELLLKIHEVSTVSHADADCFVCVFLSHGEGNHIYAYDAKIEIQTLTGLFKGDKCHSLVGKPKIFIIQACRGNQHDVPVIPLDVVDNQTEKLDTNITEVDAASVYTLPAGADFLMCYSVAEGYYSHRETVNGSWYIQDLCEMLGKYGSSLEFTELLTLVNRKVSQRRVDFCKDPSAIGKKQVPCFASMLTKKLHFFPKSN
The experiment in a line: Inhibitory activity against Caspase-6. The conditions noted are these: read-out: Ki app. Summed up: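 Recombinant full-length human caspase 6 (~10 units/assay) in 50 mM Tris-HCl pH 7.4 with 0.1% CHAPS, 1.5 mM MgCl2, 1 mM EDTA and 5 mM β-mercaptoethanol. Substrate 10 μM Ac-DEVD-AMC. AMC monitored at 360/460 nm, 30 °C, final DMSO 5%. Single-dose screen (typically 5–50 μM), then IC50 determination.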

Test [1] has as its system C20/A4. Put plainly: In vitro inhibition of Chondrocyte cell line C20/A4 apoptosis at 10 uM of compound; Not active. The test is classed as functional, cell-based. To be noted: Homo sapiens. Summed up:
(§1)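 Immortalized human chondrocyte line C20/A4 seeded at 20 000 cells/well overnight, then exposed 24 h to 4 μg/mL camptothecin with or without compound. Floating and adherent cells combined and lysed 30 min at 4 °C, then clarified at 14000g. Mono- and oligonucleosome DNA fragments measured by cell death ELISA; result expressed as % inhibition of apoptosis.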

Test [2] deals with C20/A4. Put plainly: In vitro inhibition of Chondrocyte cell line C20/A4 apoptosis at 25 uM of compound; Not active. To be noted: Homo sapiens. The format is functional, cell-based. A digest of the protocol:
as §1

The next test deals with T2, Caspase-7 (Homo sapiens, UniProt P55210).
T2 sequence (P55210 whole entry): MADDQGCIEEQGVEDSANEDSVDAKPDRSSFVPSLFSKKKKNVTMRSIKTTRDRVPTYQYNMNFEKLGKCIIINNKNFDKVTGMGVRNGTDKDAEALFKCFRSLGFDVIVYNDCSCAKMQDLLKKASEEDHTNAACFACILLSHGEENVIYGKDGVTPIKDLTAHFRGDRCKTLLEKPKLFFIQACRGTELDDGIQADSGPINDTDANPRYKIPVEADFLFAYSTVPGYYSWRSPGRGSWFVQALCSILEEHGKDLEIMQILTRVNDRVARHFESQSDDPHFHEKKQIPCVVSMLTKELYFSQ
The experiment in a line: Inhibitory activity against Caspase-7. To be noted: read-out: Ki app. A digest of the protocol: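 Recombinant full-length human caspase 3 or 7, ~10 units/assay (1 unit = 1 pmol AMC/min). Substrate 10 μM Ac-DEVD-AMC. AMC fluorescence at 360/460 nm, 30 °C, with 5% final DMSO. Single-dose screen (typically 5–50 μM), then IC50 curves; repeated IC50s had CVs typically <30%.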

In test [3] the test system is C20/A4. Put plainly: In vitro inhibition of Chondrocyte cell line C20/A4 apoptosis at 10 uM of compound. The format is functional, Homo sapiens. Summed up: as §1
In test [4] the test system is C20/A4. Put plainly: In vitro inhibition of Chondrocyte cell line C20/A4 apoptosis at 25 uM of compound. The format is functional, Homo sapiens. A digest of the protocol:
as §1

Active and inactive are the calls of the source. No cut-off for these calls is given here.

Regarding `CN(CC1CCCN1S(=O)(=O)c1ccc2c(c1)C(=O)C(=O)N2)c1ccccc1` (configuration not stated), the Ki on Caspase-6 worked out at 57 µM; at Caspase-7 it was 10 µM. The NA result in the test with C20/A4 [1] and in the test with C20/A4 [2] was “inactive” in each case.
In the case of `COC[C@@H]1CCCN1S(=O)(=O)c1ccc2c(c1)C(=O)C(=O)N2`, the figures for the Ki at Caspase-6 and at Caspase-7 were greater than 25 µM and 0.17 µM, respectively. Also, the Inhibition in the test on C20/A4 [3] is given as 44%.
With `O=C1Nc2ccc(S(=O)(=O)N3CCC[C@H]3CNc3ccccc3)cc2C1=O`, the Ki was 7.5 µM on Caspase-6 and 0.047 µM at Caspase-7. Moreover, the Inhibition in the test on C20/A4 [4] came to 96%.
In the case of `O=C1C(=O)N(Cc2ccccc2)c2ccc(S(=O)(=O)N3CCC[C@H]3COc3ccccc3)cc21`, the Ki at Caspase-6 is greater than 5 µM; on Caspase-7 it was 0.006 µM. Further, the Inhibition in the test on C20/A4 [3] is 48%; with C20/A4 [4], 84%.
With `O=C1Nc2ccc(S(=O)(=O)N3CCC[C@H]3COc3ccccc3)cc2C1=O`, the Ki on Caspase-6 was found to be 29 µM; at Caspase-7, 0.047 µM. This molecule also gave an Inhibition in the test on C20/A4 [4] of 83%.

These data come from ChEMBL document CHEMBL1134769, “Potent and selective nonpeptide inhibitors of caspases 3 and 7” (J Med Chem, 2001).
